# System: Mus musculus
# Assay: Antiinflammatory activity in Swiss mouse assessed as inhibition of carrageenan-induced hind paw oedema at 70 mg/kg, po after 4 hrs
# Type: functional
# Settings: not given
# Summary of the method: (§1)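 Swiss mice (20–30 g), six per group; oral dosing, test agents in distilled water, reference in 5% sodium bicarbonate, saline controls. Oedema induced by subplantar injection of 50 µL 1% carrageenan in saline into right hind paw. Paw size measured before and 4 h after carrageenan. % oedema inhibition calculated versus saline control group's % oedema formation. Mean ± SE; one-way ANOVA, Duncan's test.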
row,SMILES,inhibition in vivo at 70 mg/kg [%]
1,CC(=O)C1=NN(c2ccccc2)/C(=C(\C#N)C(=O)c2c[nH]c3ccccc23)S1,-21.9
2,N#C/C(=N\Nc1cc(-c2ccccc2)n[nH]1)C(=O)c1c[nH]c2ccccc12,-13.1
3,N#C/C(=N\Nc1nc2ccccc2[nH]1)C(=O)c1c[nH]c2ccccc12,-25.5
4,N#C/C(C(=O)c1c[nH]c2ccccc12)=C(\S)Nc1ccccc1,-28
5,N#C/C(C(=O)c1c[nH]c2ccccc12)=C1/SCC(=O)N1c1ccccc1,-7.7
6,CCOC(=O)C1=NN(c2ccccc2)/C(=C(\C#N)C(=O)c2c[nH]c3ccccc23)S1,-5.5
7,CCOC(=O)C1=NN(c2ccc(C)cc2)/C(=C(\C#N)C(=O)c2c[nH]c3ccccc23)S1,-11.5
8,CCOC(=O)C1=NN(c2ccc(Cl)cc2)/C(=C(\C#N)C(=O)c2c[nH]c3ccccc23)S1,-19.1
9,CC(=O)c1sc(Nc2ccccc2)c(C#N)c1-c1c[nH]c2ccccc12,-44.4
10,CC(=O)C1=NN(c2ccc(C)cc2)/C(=C(\C#N)C(=O)c2c[nH]c3ccccc23)S1,-32.7
11,CC(=O)C1=NN(c2ccc(Cl)cc2)/C(=C(\C#N)C(=O)c2c[nH]c3ccccc23)S1,-15
12,N#C/C(C(=O)c1c[nH]c2ccccc12)=C1/SC(c2ccccc2)=NN1c1ccccc1,-31

# System: Mus musculus
# Assay: Effect on thermal pain in Swiss mouse at 70 mg/kg, po after 1 hr by hot plate test
# Type: functional
# Settings: not given
# Summary of the method: (§2)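 Hot-plate at 52 °C, 60 s cut-off, Swiss mice, six per group. Latency to paw licking or jumping recorded before and 1 h after oral dosing (test agents in distilled water, reference in 5% sodium bicarbonate). % change from basal latency. Mean ± SE; one-way ANOVA, Duncan's test.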
row,SMILES,Activity [%]
1,CC(=O)C1=NN(c2ccccc2)/C(=C(\C#N)C(=O)c2c[nH]c3ccccc23)S1,2.4
2,N#C/C(=N\Nc1cc(-c2ccccc2)n[nH]1)C(=O)c1c[nH]c2ccccc12,28.3
3,N#C/C(=N\Nc1nc2ccccc2[nH]1)C(=O)c1c[nH]c2ccccc12,8.6
4,N#C/C(C(=O)c1c[nH]c2ccccc12)=C(\S)Nc1ccccc1,24.2
5,N#C/C(C(=O)c1c[nH]c2ccccc12)=C1/SCC(=O)N1c1ccccc1,76.5
6,CCOC(=O)C1=NN(c2ccccc2)/C(=C(\C#N)C(=O)c2c[nH]c3ccccc23)S1,9.6
7,CCOC(=O)C1=NN(c2ccc(C)cc2)/C(=C(\C#N)C(=O)c2c[nH]c3ccccc23)S1,11.4
8,CCOC(=O)C1=NN(c2ccc(Cl)cc2)/C(=C(\C#N)C(=O)c2c[nH]c3ccccc23)S1,9.9
9,CC(=O)c1sc(Nc2ccccc2)c(C#N)c1-c1c[nH]c2ccccc12,11.2
10,CC(=O)C1=NN(c2ccc(C)cc2)/C(=C(\C#N)C(=O)c2c[nH]c3ccccc23)S1,21
11,CC(=O)C1=NN(c2ccc(Cl)cc2)/C(=C(\C#N)C(=O)c2c[nH]c3ccccc23)S1,69.6
12,N#C/C(C(=O)c1c[nH]c2ccccc12)=C1/SC(c2ccccc2)=NN1c1ccccc1,27.3

# System: Mus musculus
# Assay: Antiinflammatory activity in Swiss mouse assessed as inhibition of carrageenan-induced hind paw oedema at 35 mg/kg, po after 4 hrs
# Type: functional
# Settings: not given
# Summary of the method: as §1
row,SMILES,inhibition in vivo at 35 mg/kg [%]
1,COc1ccc2c(c1)c(CC(=O)O)c(C)n2C(=O)c1ccc(Cl)cc1 [INDOMETHACIN],-29.9

# System: Mus musculus
# Assay: Antinociceptive activity in Swiss mouse assessed as inhibition of acetic-acid induced writhing at 70 mg/kg, po after 30 mins by Koster test relative to indomethacin
# Type: functional
# Settings: not given
# Summary of the method: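 Acetic acid writhing in Swiss mice, six per group: 70 mg/kg orally in distilled water, 0.6% acetic acid ip 60 min later, writhes counted over 30 min. Potency is the ratio of % change to that of the indomethacin group (35 mg/kg).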
row,SMILES,Activity
1,CC(=O)C1=NN(c2ccccc2)/C(=C(\C#N)C(=O)c2c[nH]c3ccccc23)S1,0.88 ratio to indomethacin
2,N#C/C(=N\Nc1cc(-c2ccccc2)n[nH]1)C(=O)c1c[nH]c2ccccc12,0.77 ratio to indomethacin
3,N#C/C(=N\Nc1nc2ccccc2[nH]1)C(=O)c1c[nH]c2ccccc12,0.78 ratio to indomethacin
4,N#C/C(C(=O)c1c[nH]c2ccccc12)=C(\S)Nc1ccccc1,0.79 ratio to indomethacin
5,N#C/C(C(=O)c1c[nH]c2ccccc12)=C1/SCC(=O)N1c1ccccc1,0.75 ratio to indomethacin
6,CCOC(=O)C1=NN(c2ccccc2)/C(=C(\C#N)C(=O)c2c[nH]c3ccccc23)S1,0.76 ratio to indomethacin
7,CCOC(=O)C1=NN(c2ccc(C)cc2)/C(=C(\C#N)C(=O)c2c[nH]c3ccccc23)S1,0.96 ratio to indomethacin
8,CCOC(=O)C1=NN(c2ccc(Cl)cc2)/C(=C(\C#N)C(=O)c2c[nH]c3ccccc23)S1,0.9 ratio to indomethacin
9,CC(=O)c1sc(Nc2ccccc2)c(C#N)c1-c1c[nH]c2ccccc12,0.85 ratio to indomethacin
10,CC(=O)C1=NN(c2ccc(C)cc2)/C(=C(\C#N)C(=O)c2c[nH]c3ccccc23)S1,0.7 ratio to indomethacin
11,CC(=O)C1=NN(c2ccc(Cl)cc2)/C(=C(\C#N)C(=O)c2c[nH]c3ccccc23)S1,0.57 ratio to indomethacin
12,N#C/C(C(=O)c1c[nH]c2ccccc12)=C1/SC(c2ccccc2)=NN1c1ccccc1,0.4 ratio to indomethacin

# System: Mus musculus
# Assay: Effect on thermal pain in Swiss mouse at 35 mg/kg, po after 1 hr by hot plate test
# Type: functional
# Settings: not given
# Summary of the method: as §2
row,SMILES,Activity [%]
1,COc1ccc2c(c1)c(CC(=O)O)c(C)n2C(=O)c1ccc(Cl)cc1 [INDOMETHACIN],22.6

# System: Mus musculus
# Assay: Antinociceptive activity in Swiss mouse assessed as inhibition of acetic-acid induced writhing at 70 mg/kg, po after 30 mins by Koster test
# Type: functional
# Settings: not given
# Summary of the method: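 Koster writhing test in Swiss mice (20–30 g), six per group. Oral dosing, test agents in distilled water, reference in 5% sodium bicarbonate. After 60 min, 0.6% acetic acid given ip (0.2 mL/mouse). Writhes counted over 30 min. % change versus saline control group. Mean ± SE; one-way ANOVA, Duncan's test.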
row,SMILES,percent change in writhing count versus control [%]
1,CC(=O)C1=NN(c2ccccc2)/C(=C(\C#N)C(=O)c2c[nH]c3ccccc23)S1,-71.6
2,N#C/C(=N\Nc1cc(-c2ccccc2)n[nH]1)C(=O)c1c[nH]c2ccccc12,-62.5
3,N#C/C(=N\Nc1nc2ccccc2[nH]1)C(=O)c1c[nH]c2ccccc12,-63.2
4,N#C/C(C(=O)c1c[nH]c2ccccc12)=C(\S)Nc1ccccc1,-64.1
5,N#C/C(C(=O)c1c[nH]c2ccccc12)=C1/SCC(=O)N1c1ccccc1,-60.9
6,CCOC(=O)C1=NN(c2ccccc2)/C(=C(\C#N)C(=O)c2c[nH]c3ccccc23)S1,-61.7
7,CCOC(=O)C1=NN(c2ccc(C)cc2)/C(=C(\C#N)C(=O)c2c[nH]c3ccccc23)S1,-77.5
8,CCOC(=O)C1=NN(c2ccc(Cl)cc2)/C(=C(\C#N)C(=O)c2c[nH]c3ccccc23)S1,-76
9,CC(=O)c1sc(Nc2ccccc2)c(C#N)c1-c1c[nH]c2ccccc12,-68.6
10,CC(=O)C1=NN(c2ccc(C)cc2)/C(=C(\C#N)C(=O)c2c[nH]c3ccccc23)S1,-57.8
11,CC(=O)C1=NN(c2ccc(Cl)cc2)/C(=C(\C#N)C(=O)c2c[nH]c3ccccc23)S1,-45.7
12,N#C/C(C(=O)c1c[nH]c2ccccc12)=C1/SC(c2ccccc2)=NN1c1ccccc1,-35.3

# System: Mus musculus
# Assay: Antinociceptive activity in Swiss mouse assessed as inhibition of acetic-acid induced writhing at 35 mg/kg, […] by Koster test
# Type: functional
# Design: scale not given: the % may be the effect or the level left
# Settings: route oral
row,SMILES,Activity [%]
1,COc1ccc2c(c1)c(CC(=O)O)c(C)n2C(=O)c1ccc(Cl)cc1 [INDOMETHACIN],-80.7

# System: Mus musculus
# Assay: Effect on thermal pain in Swiss mouse at 70 mg/kg, po after 1 hr by hot plate test relative to indomethacin
# Type: functional
# Design: unit not given here
# Settings: not given
# Summary of the method: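 Hot-plate at 52 °C (60 s cut-off), Swiss mice, six per group. Latency to licking or jumping measured before and 1 h after 70 mg/kg orally. Potency is the ratio of % change from basal to that of the indomethacin group (35 mg/kg).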
row,SMILES,Activity
1,CC(=O)C1=NN(c2ccccc2)/C(=C(\C#N)C(=O)c2c[nH]c3ccccc23)S1,0.1
2,N#C/C(=N\Nc1cc(-c2ccccc2)n[nH]1)C(=O)c1c[nH]c2ccccc12,1.3
3,N#C/C(=N\Nc1nc2ccccc2[nH]1)C(=O)c1c[nH]c2ccccc12,0.4
4,N#C/C(C(=O)c1c[nH]c2ccccc12)=C(\S)Nc1ccccc1,1.1
5,N#C/C(C(=O)c1c[nH]c2ccccc12)=C1/SCC(=O)N1c1ccccc1,3.4
6,CCOC(=O)C1=NN(c2ccccc2)/C(=C(\C#N)C(=O)c2c[nH]c3ccccc23)S1,0.4
7,CCOC(=O)C1=NN(c2ccc(C)cc2)/C(=C(\C#N)C(=O)c2c[nH]c3ccccc23)S1,0.5
8,CCOC(=O)C1=NN(c2ccc(Cl)cc2)/C(=C(\C#N)C(=O)c2c[nH]c3ccccc23)S1,0.4
9,CC(=O)c1sc(Nc2ccccc2)c(C#N)c1-c1c[nH]c2ccccc12,0.5
10,CC(=O)C1=NN(c2ccc(C)cc2)/C(=C(\C#N)C(=O)c2c[nH]c3ccccc23)S1,0.9
11,CC(=O)C1=NN(c2ccc(Cl)cc2)/C(=C(\C#N)C(=O)c2c[nH]c3ccccc23)S1,3.1
12,N#C/C(C(=O)c1c[nH]c2ccccc12)=C1/SC(c2ccccc2)=NN1c1ccccc1,1.2

# System: Mus musculus
# Assay: Antiinflammatory activity in Swiss mouse assessed as inhibition of carrageenan-induced hind paw oedema at 70 mg/kg, po after 4 hrs relative to indomethacin
# Type: functional
# Settings: not given
# Summary of the method: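 Carrageenan paw oedema in Swiss mice, six per group, 70 mg/kg orally in distilled water; 50 µL 1% carrageenan subplantar, paw measured at 0 and 4 h. Potency expressed as ratio of the compound's percentage change to that of the indomethacin group (35 mg/kg in 5% sodium bicarbonate).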
row,SMILES,Activity
1,CC(=O)C1=NN(c2ccccc2)/C(=C(\C#N)C(=O)c2c[nH]c3ccccc23)S1,0.6 ratio (fold of indomethacin)
2,N#C/C(=N\Nc1cc(-c2ccccc2)n[nH]1)C(=O)c1c[nH]c2ccccc12,0.4 ratio (fold of indomethacin)
3,N#C/C(=N\Nc1nc2ccccc2[nH]1)C(=O)c1c[nH]c2ccccc12,0.9 ratio (fold of indomethacin)
4,N#C/C(C(=O)c1c[nH]c2ccccc12)=C(\S)Nc1ccccc1,0.9 ratio (fold of indomethacin)
5,N#C/C(C(=O)c1c[nH]c2ccccc12)=C1/SCC(=O)N1c1ccccc1,0.3 ratio (fold of indomethacin)
6,CCOC(=O)C1=NN(c2ccccc2)/C(=C(\C#N)C(=O)c2c[nH]c3ccccc23)S1,0.2 ratio (fold of indomethacin)
7,CCOC(=O)C1=NN(c2ccc(C)cc2)/C(=C(\C#N)C(=O)c2c[nH]c3ccccc23)S1,0.4 ratio (fold of indomethacin)
8,CCOC(=O)C1=NN(c2ccc(Cl)cc2)/C(=C(\C#N)C(=O)c2c[nH]c3ccccc23)S1,0.6 ratio (fold of indomethacin)
9,CC(=O)c1sc(Nc2ccccc2)c(C#N)c1-c1c[nH]c2ccccc12,1.5 ratio (fold of indomethacin)
10,CC(=O)C1=NN(c2ccc(C)cc2)/C(=C(\C#N)C(=O)c2c[nH]c3ccccc23)S1,1.1 ratio (fold of indomethacin)
11,CC(=O)C1=NN(c2ccc(Cl)cc2)/C(=C(\C#N)C(=O)c2c[nH]c3ccccc23)S1,0.5 ratio (fold of indomethacin)
12,N#C/C(C(=O)c1c[nH]c2ccccc12)=C1/SC(c2ccccc2)=NN1c1ccccc1,0.9 ratio (fold of indomethacin)

# Reference: ChEMBL document CHEMBL1147939, “Synthesis and biological evaluation of new 3-substituted indole derivatives as potential anti-inflammatory and analgesic agents” (2007)
